Measurements from ChEMBL document CHEMBL4513216, “Probing the Open Global Health Chemical Diversity Library for Multistage-Active Starting Points for Next-Generation Antimalarials” (ACS Infect Dis, 2020).

Assay: Toxicity liver stage against HepG2, at 10uM
Type: cell-based
Parameters: test concentration 10 uM, cell line HepG2-A16-CD81EGFP
Details: human, HepG2-A16-CD81EGFP cells; read-out: INHIBITION
Outline: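 Uninfected HepG2-A16-CD81EGFP cells, 3 × 10^3 per well, 1536-well, plated on prespotted compound at 10 μM final, parasite-free screening media added to match infected plates; puromycin 10 μM positive, DMSO 0.5% negative; run in parallel with 48 h PbLuc assay at 37 °C, 5% CO2; viability by CellTiter-Glo luminescence, normalized to controls.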

| SMILES | cytotoxicity at 10 µM [%] |
| --- | --- |
| COCCn1cc(CCC(=O)Nc2c(C)nn(C)c2C)c2ccccc21 | -177 |
| CS(=O)(=O)N1C[C@@H]2COC[C@@H](CC(=O)N3CCCO3)[C@@H]2C1 | 11.1 |
| CN(C)C(=O)COCc1ncn2c1CN(c1ncc(F)cn1)CCC2 | 6.01 |
| CC(C)C(=O)N1CCCC12CCCN(C(=O)c1ccno1)C2 (centres undefined) | 5.35 |
| Cc1nnc([C@@H]2CCO[C@@H]3CCN(C(=O)Cc4ccccn4)C[C@@H]32)o1 | 10.1 |
| Cn1cc(CN2CCO[C@H]3CN(Cc4ccco4)C[C@H]32)cn1 | -140 |
| c1cncc(COCC2CN(Cc3ccncc3)Cc3ccnn3C2)c1 (centres undefined) | -135 |
| O=c1[nH]nc2c(S(=O)(=O)N3CCN(c4ccc(F)cc4)CC3)cccn12 | 11.8 |
| O=C(COc1cc(Cl)cc(Cl)c1)NCc1nncn1C1CC1 | -11.5 |
| CCCc1nc(CN(CCO)Cc2cc(Br)ccc2F)no1 | -5.1 |
| CN(CCO)Cc1cc(=O)n2cc(Br)ccc2n1 | -6.69 |
| CCSCc1ccnc(NC(=O)C2CCOC2)c1 (centres undefined) | 0.841 |
| O=C(Nc1ccc(-n2ccc(C(=O)O)n2)cc1)c1ccccc1 | -139 |
| Cc1nn(C)c(C)c1C(=O)N1CCN(C(=O)CC2CCCCC2)CC1 | -2.55 |
| CCOc1cccc(CNc2cnn(CC(C)C)c2CC)c1 | 2.93 |
| COC(=O)CCNC(=O)c1c[nH]cc1-c1cccc(OC)c1 | 4.89 |
| CC(C)COC(=O)N1CCCN(Cc2nnc(C(C)(C)C)o2)CC1 | 11.1 |
| CCCc1nc(CN2CCCC2Cn2cccn2)cs1 (centres undefined) | -4.45 |
| O=C(CCN1C(=O)CCC1=O)Nc1ccc(OCC(F)(F)F)nc1 | -13.4 |
| N#CCc1ccc(OCC(=O)NS(=O)(=O)c2ccc(Cl)s2)cc1 | 6.41 |
| Cc1cnn(CC2CCCN2C(=O)Cc2cn3ccsc3n2)c1 (centres undefined) | -10.1 |
| CN(Cc1cccc(OC(F)(F)F)c1)C(=O)c1ccncc1F | 3.76 |

| SMILES | cytotoxicity at 10 µM [%] |
| --- | --- |
| O=C(NCCOc1ncc(Cl)cc1Cl)c1ccncc1 | 7.18 |
| Cc1nc(CN2CCC3(C2)CN(C(=O)c2conc2C)C3)cs1 | -105 |
| c1ccc(-c2nc3c(c(NCc4nnc5n4CCC5)n2)CCNC3)cc1 | -3.71 |
| CCOc1ccc(CN(CCOC)C(=O)c2ccncc2Cl)cc1 | 5.82 |
| Cc1noc(C)c1CN(C)Cc1cnc(N2CCOCC2)nc1 | -2.28 |
| CCNC(=O)N(C)C(c1cccc(F)c1)c1ccccn1 (centres undefined) | -11.6 |
| COc1ccc(C(=O)N2CCCCC2c2nc(C)cs2)nn1 (centres undefined) | -6.77 |
| Cc1nccn1CC1CCCN1S(=O)(=O)Cc1ccccc1 (centres undefined) | -18 |
| CC(O)CN1CCN(C(=O)c2ccc(N(C)C)nc2)CC1 (centres undefined) | -9.78 |
| N#Cc1ccccc1OCCN1CCn2c(nnc2C2CC2)C1 | 2.94 |
| O=C(Cc1csc(-c2nnc[nH]2)n1)N1CCCC1Cn1cccn1 (centres undefined) | -2.48 |
| CCCc1nc(CN2CCCC(Cn3cncn3)C2)no1 (centres undefined) | -4.02 |
| Cc1cnn(CC2CCCN2C(=O)c2ccc3[nH]nnc3c2)c1 (centres undefined) | 1.03 |
| Cc1nc(C)n(CC2CCCN(CCNC(=O)OC(C)(C)C)C2)n1 (centres undefined) | 1.08 |
| NCc1ccccc1Sc1ccc(O)cc1 | 1.31 |
| Cc1cnc(N2CC[C@H]3[C@H](C[C@@H](CN(C)C)N3C)C2)nc1 | 5.71 |
| CN(C)CCNC(=O)[C@H]1C[C@H]2CN(c3ncccn3)C[C@H]2N1C | 9.52 |
| Cc1cccc(CN2C[C@@H]3OCCN(CC(=O)N(C)C)[C@@H]3C2)c1 | -110 |
| Cc1cc(C(=O)N2CC[C@H]3[C@H](C[C@@H](CN4CCCC4)N3C)C2)c(C)o1 | 9.97 |
| CS(=O)(=O)N1CCC2(CC1)CN(CC1CCOC1)c1ccccc12 (centres undefined) | -108 |
| CS(=O)(=O)N1CC[C@H]2OCC[C@@]2(C(=O)NCc2ccccn2)C1 | -84.7 |
| CC(C)=CCN1C[C@@H]2CC[C@H]1CN(C(=O)c1ccc(S(N)(=O)=O)cc1)C2 | -5.96 |
